Assay results as given in PMC7058367 (Biochemical pharmacology, 2018).
Like-named read-outs stand apart in the source and are kept apart here.

Legend:
[1] = target: GluN1/GluN2C^ΔCTD receptors (Rattus norvegicus, UniProt P35439+Q00961); experiment: Two-electrode voltage clamp of GluN2C CTD-deleted receptors; format: cell-based
Procedure, shortened: (§1)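 Xenopus laevis oocytes were injected with GluN1a and GluN2 RNA at a 1:3 molar ratio. The CTD was removed by a stop codon at GluN1 838K or GluN2C 855K, and 10-20-fold more RNA than wild type was injected. Oocytes were kept in ND-96 at 17 °C for 1-5 days. TEVC was run at -60 mV in Ba2+ buffer (pH 7.4). […] Full-length receptors were run alternately on the same day and oocyte batch. Values are mean ± s.e.m.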

[2] = target: GluN1/GluN2A^ΔCTD receptors (Rattus norvegicus, UniProt P35439+Q00959); format: cell-based
Procedure, shortened: (§2)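 Xenopus laevis oocytes were injected with GluN1a:GluN2 RNA at a 1:3 molar ratio (15-30 ng total; 10-20-fold more for CTD-deleted subunits) and kept in ND-96 at 17 °C for 1-5 days. TEVC was run at -60 mV in 116 mM NaCl, 2 mM KCl, 0.3 mM BaCl2, 5 mM HEPES, pH 7.4. […] Full-length controls came from the same batch and day; mean ± s.e.m.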

[3] = target: GluN1^ΔCTD/GluN2D receptors (Rattus norvegicus, UniProt P35439+Q62645); format: cell-based
Sequence of GluN1^ΔCTD/GluN2D receptors (Q62645 28-1323, stated change not applied, other chains not shown): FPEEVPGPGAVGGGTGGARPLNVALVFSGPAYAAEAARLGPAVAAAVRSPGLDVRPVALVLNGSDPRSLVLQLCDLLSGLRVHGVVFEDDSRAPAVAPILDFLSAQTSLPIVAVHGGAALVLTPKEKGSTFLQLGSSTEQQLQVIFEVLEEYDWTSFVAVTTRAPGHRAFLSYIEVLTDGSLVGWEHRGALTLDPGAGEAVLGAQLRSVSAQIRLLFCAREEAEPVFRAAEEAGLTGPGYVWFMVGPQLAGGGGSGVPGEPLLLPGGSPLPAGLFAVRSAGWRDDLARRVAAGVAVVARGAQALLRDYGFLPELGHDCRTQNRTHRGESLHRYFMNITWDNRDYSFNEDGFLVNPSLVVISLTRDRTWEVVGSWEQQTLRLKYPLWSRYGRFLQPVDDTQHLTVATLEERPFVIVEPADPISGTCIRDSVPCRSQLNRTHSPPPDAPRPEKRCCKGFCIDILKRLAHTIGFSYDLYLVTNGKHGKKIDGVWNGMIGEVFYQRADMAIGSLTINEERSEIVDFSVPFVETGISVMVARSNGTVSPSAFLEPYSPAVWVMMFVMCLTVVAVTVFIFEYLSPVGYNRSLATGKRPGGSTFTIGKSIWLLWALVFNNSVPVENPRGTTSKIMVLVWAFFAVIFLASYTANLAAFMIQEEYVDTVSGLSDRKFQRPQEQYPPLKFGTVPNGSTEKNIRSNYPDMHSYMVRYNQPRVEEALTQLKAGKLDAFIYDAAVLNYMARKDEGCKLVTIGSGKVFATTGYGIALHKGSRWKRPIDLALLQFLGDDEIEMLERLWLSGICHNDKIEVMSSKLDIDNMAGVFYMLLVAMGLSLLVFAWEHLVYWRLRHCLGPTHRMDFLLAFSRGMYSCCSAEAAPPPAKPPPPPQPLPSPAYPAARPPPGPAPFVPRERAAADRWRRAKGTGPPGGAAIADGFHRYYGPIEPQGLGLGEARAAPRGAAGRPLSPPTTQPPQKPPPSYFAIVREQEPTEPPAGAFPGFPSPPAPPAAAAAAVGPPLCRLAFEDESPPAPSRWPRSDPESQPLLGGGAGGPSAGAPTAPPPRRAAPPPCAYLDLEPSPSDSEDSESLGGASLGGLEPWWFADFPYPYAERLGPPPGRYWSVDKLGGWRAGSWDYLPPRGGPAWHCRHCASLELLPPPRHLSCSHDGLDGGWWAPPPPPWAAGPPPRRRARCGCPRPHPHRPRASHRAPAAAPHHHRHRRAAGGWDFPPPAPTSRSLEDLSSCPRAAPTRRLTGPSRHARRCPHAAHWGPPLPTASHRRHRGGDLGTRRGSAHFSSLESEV
Procedure, shortened: as §1

[4] = target: GluN1^ΔCTD/GluN2C receptors (Rattus norvegicus, UniProt P35439+Q00961); format: cell-based; conditions: 100 µM compound; 10 µM L-glutamate/10 µM glycine (Fig. 2C)
Sequence of GluN1^ΔCTD/GluN2C receptors (Q00961 20-1237, stated change not applied, other chains not shown): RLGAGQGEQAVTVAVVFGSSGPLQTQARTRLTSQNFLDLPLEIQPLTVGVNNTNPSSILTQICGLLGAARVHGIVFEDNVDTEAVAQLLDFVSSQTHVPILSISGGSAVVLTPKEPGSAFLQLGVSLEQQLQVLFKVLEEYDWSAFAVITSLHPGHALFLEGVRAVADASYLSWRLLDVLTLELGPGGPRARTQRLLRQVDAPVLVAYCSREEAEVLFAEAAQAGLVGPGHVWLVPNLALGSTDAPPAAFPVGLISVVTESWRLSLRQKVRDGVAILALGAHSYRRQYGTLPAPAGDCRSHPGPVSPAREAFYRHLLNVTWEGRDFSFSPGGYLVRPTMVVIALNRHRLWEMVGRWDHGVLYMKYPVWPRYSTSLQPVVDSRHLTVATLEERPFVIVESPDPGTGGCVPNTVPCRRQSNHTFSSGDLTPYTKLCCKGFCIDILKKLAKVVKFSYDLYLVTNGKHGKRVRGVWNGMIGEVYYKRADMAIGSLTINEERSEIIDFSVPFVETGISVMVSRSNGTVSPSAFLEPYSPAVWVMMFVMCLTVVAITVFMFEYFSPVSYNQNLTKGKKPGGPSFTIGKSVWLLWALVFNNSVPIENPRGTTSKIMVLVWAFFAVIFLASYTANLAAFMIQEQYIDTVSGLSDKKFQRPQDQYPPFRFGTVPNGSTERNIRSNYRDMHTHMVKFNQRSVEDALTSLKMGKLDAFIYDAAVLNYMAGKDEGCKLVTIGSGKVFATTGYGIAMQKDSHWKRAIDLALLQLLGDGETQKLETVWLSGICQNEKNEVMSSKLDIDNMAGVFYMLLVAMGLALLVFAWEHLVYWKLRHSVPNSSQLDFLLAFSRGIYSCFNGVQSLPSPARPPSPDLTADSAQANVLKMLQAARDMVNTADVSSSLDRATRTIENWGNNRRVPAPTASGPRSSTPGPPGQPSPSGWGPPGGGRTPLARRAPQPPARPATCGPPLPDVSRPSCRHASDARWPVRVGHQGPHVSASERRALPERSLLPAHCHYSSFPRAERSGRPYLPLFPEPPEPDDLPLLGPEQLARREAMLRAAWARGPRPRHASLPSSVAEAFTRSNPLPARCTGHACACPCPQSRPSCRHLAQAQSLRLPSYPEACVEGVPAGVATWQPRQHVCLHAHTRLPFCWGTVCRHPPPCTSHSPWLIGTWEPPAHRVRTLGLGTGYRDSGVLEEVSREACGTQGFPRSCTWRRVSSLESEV
Procedure, shortened: as §2

GluN1/GluN2B receptors = GluN1/GluN2B receptors (Rattus norvegicus, UniProt P35439+Q00960); format: cell-based
GluN1/GluN2D receptors = GluN1/GluN2D receptors (Rattus norvegicus, UniProt P35439+Q62645); format: cell-based
Sequence of GluN1/GluN2D receptors (Q62645 28-1323, other chains not shown): as the sequence (Q62645 28-1323, stated change not applied, other chains not shown) above
Procedure, shortened: (§3)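 Oocytes expressed wild-type GluN1a/GluN2 receptors from 15-30 ng RNA (1:3 molar) and were held in ND-96 at 17 °C for 1-5 days. For Ca2+ chelation, 5 mM EGTA (50 nL) was injected 1-2 h before recording, with uninjected and water-injected oocytes as controls. TEVC was run at -60 mV in 116 mM NaCl, 2 mM KCl, 0.3 mM BaCl2, 5 mM HEPES (pH 7.4). […] Values are mean ± s.e.m.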

GluN1/GluN2A receptors = GluN1/GluN2A receptors (Rattus norvegicus, UniProt P35439+Q00959); format: cell-based
Procedure, shortened: as §2

[5] = target: GluN1^ΔCTD/GluN2B receptors (Rattus norvegicus, UniProt P35439+Q00960); format: cell-based; conditions: 100 µM compound; 10 µM L-glutamate/10 µM glycine (Fig. 2C)
Procedure, shortened: as §2

[6] = target: GluN1/GluN2D^ΔCTD receptors (Rattus norvegicus, UniProt P35439+Q62645); format: cell-based
Sequence of GluN1/GluN2D^ΔCTD receptors (Q62645 28-869 limits assumed, stated change not applied, other chains not shown): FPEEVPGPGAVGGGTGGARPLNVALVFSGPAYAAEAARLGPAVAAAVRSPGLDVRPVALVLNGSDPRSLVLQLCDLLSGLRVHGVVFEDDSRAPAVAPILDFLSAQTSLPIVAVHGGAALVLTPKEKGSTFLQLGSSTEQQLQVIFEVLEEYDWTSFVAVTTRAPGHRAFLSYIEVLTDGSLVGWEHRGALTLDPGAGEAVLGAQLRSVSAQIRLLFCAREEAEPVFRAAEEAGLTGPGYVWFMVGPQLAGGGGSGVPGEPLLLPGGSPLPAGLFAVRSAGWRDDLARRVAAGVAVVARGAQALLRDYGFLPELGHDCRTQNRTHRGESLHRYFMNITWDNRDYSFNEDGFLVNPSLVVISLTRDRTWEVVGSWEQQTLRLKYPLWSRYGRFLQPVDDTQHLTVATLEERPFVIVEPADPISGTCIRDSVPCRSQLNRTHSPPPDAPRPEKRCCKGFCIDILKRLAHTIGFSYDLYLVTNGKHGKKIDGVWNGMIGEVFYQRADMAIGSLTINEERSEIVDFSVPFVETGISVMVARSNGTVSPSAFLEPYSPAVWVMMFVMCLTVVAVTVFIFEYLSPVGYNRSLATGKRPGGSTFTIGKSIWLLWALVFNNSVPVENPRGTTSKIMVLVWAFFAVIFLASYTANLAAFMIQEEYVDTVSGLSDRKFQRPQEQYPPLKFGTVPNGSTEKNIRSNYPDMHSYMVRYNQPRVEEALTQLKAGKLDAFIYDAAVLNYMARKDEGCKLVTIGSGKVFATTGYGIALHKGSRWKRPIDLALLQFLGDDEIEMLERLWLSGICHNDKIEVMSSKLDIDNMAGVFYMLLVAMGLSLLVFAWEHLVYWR

[7] = target: GluN1/GluN2B^ΔCTD receptors (Rattus norvegicus, UniProt P35439+Q00960); format: cell-based; conditions: for % potentiation of agonist-evoked current: 10 µM L-glutamate/10 µM glycine (Fig. 2B, 4B)
[8] = target: GluN1^ΔCTD/GluN2A receptors (Rattus norvegicus, UniProt P35439+Q00959); format: cell-based; conditions: for effect of GluN1 CTD-deletion on modulator activity at GluN2A receptors: vs GluN1^WT/GluN2A, GNE-8324 30 µM, PAS 100 µM, DQP-1105 50 µM, TCN-201 10 µM (Fig. 4E, 5G-I)
Procedure, shortened: as §2

[9] = test system: GluN1 CTD in neurons expressing GluN1-GFP, GluN2A and GluN1-mCherry; experiment: CTD-FRET; format: cell-based, rat; conditions: 75 µM compound, absence of agonists, imaged 10 min after application (Fig. 8)
Procedure, shortened: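 Rat primary hippocampal neurons were transfected at DIV 7-10 with ~2 µg total DNA (GluN1-GFP, GluN2A, GluN1-mCherry) by lipofection and imaged at 16-18 DIV in 0.87x HBSS, 5 mM HEPES, 1 mM glucose, 2.5 mM MgCl2, 0.5 mM CaCl2. Baseline and 10 min post-compound two-photon FLIM images were taken, each neuron imaged twice, compounds interleaved. Lifetimes were fit single-exponential and analysed blind; two preparations pooled.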

GluN1/GluN2C receptors = GluN1/GluN2C receptors (Rattus norvegicus, UniProt P35439+Q00961); format: cell-based
Sequence of GluN1/GluN2C receptors (Q00961 20-1237, other chains not shown): as the sequence (Q00961 20-1237, stated change not applied, other chains not shown) above
Procedure, shortened: as §3

[10] = 100 µM compound, 10 µM L-glutamate/10 µM glycine (Fig. 2B, 5A)
[11] = 100 µM compound, 10 µM L-glutamate/10 µM glycine (Fig. 2C)
[12] = 10 µM FSK and 1 mM IBMX for 10 minutes, 50 µM UBP684, 100 µM PS (Fig. 7B, C)
[13] = 100 µM compound, control cells for U73122 experiment (Fig. 6J)
[14] = 10 µM compound, 10 µM L-glutamate/10 µM glycine (Fig. 5D-F)
[15] = 10 µM compound, 10 µM L-glutamate/10 µM glycine, GluN2A^WT (Fig. 5D-F)
[16] = 10 µM compound, 10 µM L-glutamate/10 µM glycine (Fig. 5C)
[17] = 30 µM compound, 10 µM L-glutamate/10 µM glycine (Fig. 4A, 5B)
[18] = 30 µM compound, vs WT (Fig. 5B)
[19] = 10 µM compound, 10 µM L-glutamate/10 µM glycine (Fig. 4D)

Sequence of GluN1/GluN2C^ΔCTD receptors (Q00961 20-842, stated change not applied, other chains not shown): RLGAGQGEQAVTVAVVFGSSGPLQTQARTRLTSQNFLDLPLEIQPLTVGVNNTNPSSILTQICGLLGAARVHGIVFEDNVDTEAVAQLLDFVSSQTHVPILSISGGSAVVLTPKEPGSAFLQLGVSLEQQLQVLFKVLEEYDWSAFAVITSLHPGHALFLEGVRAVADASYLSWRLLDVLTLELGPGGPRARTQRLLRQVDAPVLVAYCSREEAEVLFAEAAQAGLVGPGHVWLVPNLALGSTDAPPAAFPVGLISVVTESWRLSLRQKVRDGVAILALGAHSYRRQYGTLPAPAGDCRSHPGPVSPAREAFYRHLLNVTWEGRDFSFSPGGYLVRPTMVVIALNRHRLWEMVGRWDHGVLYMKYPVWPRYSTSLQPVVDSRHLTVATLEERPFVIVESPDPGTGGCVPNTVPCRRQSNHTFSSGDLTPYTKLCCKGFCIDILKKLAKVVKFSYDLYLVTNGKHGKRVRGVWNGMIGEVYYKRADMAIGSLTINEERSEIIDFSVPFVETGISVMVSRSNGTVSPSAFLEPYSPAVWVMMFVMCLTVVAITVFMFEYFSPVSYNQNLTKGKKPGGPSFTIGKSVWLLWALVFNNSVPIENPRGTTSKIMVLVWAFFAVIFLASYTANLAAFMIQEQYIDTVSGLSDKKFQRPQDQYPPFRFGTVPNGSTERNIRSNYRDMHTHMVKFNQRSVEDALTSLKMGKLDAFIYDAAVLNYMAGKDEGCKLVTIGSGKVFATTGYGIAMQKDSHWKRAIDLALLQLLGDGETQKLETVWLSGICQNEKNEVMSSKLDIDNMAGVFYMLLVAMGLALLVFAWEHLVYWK

5-Pregnen-3β-ol-20-onesulphate [PS]
% inhibition of agonist-evoked current [1, 10]: 89 ± 2%
effect of PKC activation by PMA on PAM activity ([2]; 2 µM PMA for 10 minutes, 50 µM UBP684, 100 µM PS (Fig. 7G, H)): significantly increased
% inhibition of agonist-evoked current [2, 10]: 23 ± 4%
modulation in dose-response experiment ([2]; all doses, the lowest being 3 µM, 10 µM L-glutamate/10 µM glycine (Fig. 3)): NAM activity at all doses
% inhibition of agonist-evoked current [3, 11]: 45 ± 6%
% inhibition of agonist-evoked current [4]: 66 ± 5%
effect of PKC activation by PMA on PAM activity (GluN1/GluN2B receptors; 2 µM PMA for 10 minutes, 50 µM UBP684, 100 µM PS (Fig. 7E, F)): unaffected
effect of PKA activation on % potentiation (GluN1/GluN2B receptors; [12]): unchanged
% potentiation of agonist-evoked current (GluN1/GluN2B receptors; [13]): 82 ± 10%
effect of EGTA injection on modulation (GluN1/GluN2B receptors; 5 mM EGTA injected vs controls (Fig. 6F)): no significant effect
IC50 (GluN1/GluN2D receptors; 10 µM L-glutamate/10 µM glycine, WT GluN1/GluN2D (Fig. 3)): 149.8 ± 18.0%
effect of EGTA injection on potentiation/modulation (GluN1/GluN2D receptors; 5 mM EGTA injected vs controls (Fig. 6D, H)): no significant effect
effect of PKA activation on % potentiation (GluN1/GluN2A receptors; [12]): unchanged
% potentiation of agonist-evoked current (GluN1/GluN2A receptors; [13]): 45 ± 3%
effect of EGTA injection on modulation (GluN1/GluN2A receptors; 5 mM EGTA injected vs controls (Fig. 6E)): no significant effect
% potentiation of agonist-evoked current [5]: 156 ± 25%
IC50 ([6]; 10 µM L-glutamate/10 µM glycine (Fig. 3)): 76.7 ± 19.1%
% inhibition of agonist-evoked current [6, 10]: 49 ± 8%
% potentiation of agonist-evoked current ([7]; 100 µM compound): 74 ± 10%
% potentiation of agonist-evoked current [8, 11]: 32 ± 4%
change of GluN1-GFP fluorescence lifetime (movement of the GluN1 CTD) [9]: did not affect
effect of EGTA injection on potentiation/modulation (GluN1/GluN2C receptors; 5 mM EGTA injected vs controls (Fig. 6C, G)): no significant effect

Cc1ncc(CNC(=O)c2cnc(CNS(=O)(=O)c3ccc(F)c(F)c3)c(C)n2)s1 [MPX-007]
% inhibition of agonist-evoked current [2, 14]: 36 ± 6%
% inhibition of agonist-evoked current (GluN1/GluN2A receptors; [15]): 77 ± 9%

COC(=O)c1ccc(C2C(C(C)=O)=C(O)C(=O)N2CCc2c(C)[nH]c3ccccc23)cc1 (stereo not drawn) [PYD-106]
% potentiation of agonist-evoked current ([1]; 30 µM compound, 10 µM L-glutamate/10 µM glycine (Fig. 4C)): 21 ± 3%
% potentiation of agonist-evoked current (GluN1/GluN2C receptors; 30 µM compound, 10 µM L-glutamate/10 µM glycine, GluN2C^WT (Fig. 4C)): 64 ± 4%

NCCCNCCCCNCCCN [Spermine]
% potentiation of agonist-evoked current ([7]; 100 µM compound): 57 ± 5%

Cc1ccc2[nH]c(=O)c(C3=NN(C(=O)CCC(=O)O)C(c4ccc(Br)cc4)C3)c(-c3ccccc3)c2c1 (stereo not drawn) [DQP-1105]
% inhibition of agonist-evoked current [1, 16]: 79 ± 4%
% inhibition of agonist-evoked current ([2]; 50 µM compound, 10 µM L-glutamate/10 µM glycine (Fig. 5C)): 82 ± 4%
% inhibition of agonist-evoked current (GluN1/GluN2D receptors; 10 µM compound, 10 µM L-glutamate/10 µM glycine, GluN2D^WT (Fig. 5C)): 87 ± 1%
% inhibition of agonist-evoked current (GluN1/GluN2A receptors; 50 µM compound, 10 µM L-glutamate/10 µM glycine, WT (Fig. 5C)): 39 ± 3%
% inhibition of agonist-evoked current [6, 16]: 97 ± 2%
effect of GluN1 CTD-deletion on modulator activity at GluN2A receptors [8]: did not observe any effect
% inhibition of agonist-evoked current (GluN1/GluN2C receptors; 10 µM compound, 10 µM L-glutamate/10 µM glycine, WT (Fig. 5C)): 69 ± 2%

CC(=O)[C@H]1CC[C@H]2[C@@H]3CC[C@@H]4C[C@H](OS(=O)(=O)O)CC[C@]4(C)[C@H]3CC[C@]12C [PAS, 5β-pregnan-3α-ol-20-onesulphate]
% inhibition of agonist-evoked current [1, 10]: 93 ± 1%
% inhibition of agonist-evoked current [2, 10]: 89 ± 2%
% inhibition of agonist-evoked current (GluN1/GluN2B receptors; 100 µM compound, 10 µM L-glutamate/10 µM glycine, GluN2B^WT (Fig. 5A)): 67 ± 1%
% inhibition of agonist-evoked current (GluN1/GluN2A receptors; 100 µM compound, 10 µM L-glutamate/10 µM glycine, GluN2A^WT (Fig. 5A)): 61 ± 3%
% inhibition of agonist-evoked current [6, 10]: 85 ± 5%
% inhibition of agonist-evoked current ([7]; 100 µM compound, 10 µM L-glutamate/10 µM glycine (Fig. 5A)): 76 ± 3%
effect of GluN1 CTD-deletion on modulator activity at GluN2A receptors [8]: did not observe any effect

CCN(Cc1cc(=O)n2c3c(sc2n1)CCC3)c1ccc(F)cc1 [GNE-8324]
% inhibition of agonist-evoked current [2, 17]: 11 ± 2%
% potentiation of agonist-evoked current (GluN1/GluN2A receptors; 30 µM compound, 10 µM L-glutamate/10 µM glycine, GluN2A^WT (Fig. 4A)): 35 ± 4%
effect of GluN1 CTD-deletion on modulator activity at GluN2A receptors [8]: unaffected

O=C(O)c1cc2cc(/C=C/c3ccccc3[N+](=O)[O-])ccc2cc1O [UBP792]
effect of GluN2C CTD-deletion on NAM activity [1, 18]: did not display a significant effect
% inhibition of agonist-evoked current [2, 17]: 64 ± 6%
% inhibition of agonist-evoked current (GluN1/GluN2D receptors; 30 µM compound, 10 µM L-glutamate/10 µM glycine, wild-type (Fig. 5B)): 86 ± 1%
% inhibition of agonist-evoked current (GluN1/GluN2A receptors; 30 µM compound, 10 µM L-glutamate/10 µM glycine, WT (Fig. 5B)): 22 ± 8%
% inhibition of agonist-evoked current ([6]; 30 µM compound, 10 µM L-glutamate/10 µM glycine (Fig. 5B)): 68 ± 7%
effect of GluN2B CTD-deletion on NAM activity [7, 18]: did not display a significant effect

COc1ccc(OCC2c3cc(OC)c(OC)cc3CCN2C(=O)c2cccc(Cl)c2)cc1 (stereo not drawn) [CIQ]
% potentiation of agonist-evoked current [1, 19]: 113 ± 13%
effect of GluN1 CTD-deletion on PAM activity ([3]; 10 µM compound, vs wild-type GluN1/GluN2D (Fig. 4F)): significantly reduced
% potentiation of agonist-evoked current (GluN1/GluN2D receptors; 10 µM compound, 10 µM L-glutamate/10 µM glycine, GluN2D^WT (Fig. 4D)): 72 ± 11%
% potentiation of agonist-evoked current [6, 19]: 48 ± 5%
% potentiation of agonist-evoked current (GluN1/GluN2C receptors; 10 µM compound, 10 µM L-glutamate/10 µM glycine, GluN2C^WT (Fig. 4D)): 89 ± 8%

Cc1ncc(CNC(=O)c2cnc(CNS(=O)(=O)c3ccc(F)c(Cl)c3)cn2)s1 [MPX-004]
% inhibition of agonist-evoked current [2, 14]: 29 ± 13%
% inhibition of agonist-evoked current (GluN1/GluN2A receptors; [15]): 75 ± 8%

O=C(NNC(=O)c1ccc(CNS(=O)(=O)c2ccc(F)c(Cl)c2)cc1)c1ccccc1 [TCN-201]
% inhibition of agonist-evoked current [2, 14]: 53 ± 5%
% inhibition of agonist-evoked current (GluN1/GluN2A receptors; [15]): 82 ± 2%
effect of GluN1 CTD-deletion on modulator activity at GluN2A receptors [8]: did not observe any effect
